For 1 compound, inhibition results are on record in ChEMBL document CHEMBL4480410, “Targeting the MKK7-JNK (Mitogen-Activated Protein Kinase Kinase 7-c-Jun N-Terminal Kinase) Pathway with Covalent Inhibitors” (J Med Chem, 2019).

This test has as its target T1, Dual specificity mitogen-activated protein kinase kinase 7 (Mus musculus) (UniProt Q8CE90).
T1 sequence (whole entry): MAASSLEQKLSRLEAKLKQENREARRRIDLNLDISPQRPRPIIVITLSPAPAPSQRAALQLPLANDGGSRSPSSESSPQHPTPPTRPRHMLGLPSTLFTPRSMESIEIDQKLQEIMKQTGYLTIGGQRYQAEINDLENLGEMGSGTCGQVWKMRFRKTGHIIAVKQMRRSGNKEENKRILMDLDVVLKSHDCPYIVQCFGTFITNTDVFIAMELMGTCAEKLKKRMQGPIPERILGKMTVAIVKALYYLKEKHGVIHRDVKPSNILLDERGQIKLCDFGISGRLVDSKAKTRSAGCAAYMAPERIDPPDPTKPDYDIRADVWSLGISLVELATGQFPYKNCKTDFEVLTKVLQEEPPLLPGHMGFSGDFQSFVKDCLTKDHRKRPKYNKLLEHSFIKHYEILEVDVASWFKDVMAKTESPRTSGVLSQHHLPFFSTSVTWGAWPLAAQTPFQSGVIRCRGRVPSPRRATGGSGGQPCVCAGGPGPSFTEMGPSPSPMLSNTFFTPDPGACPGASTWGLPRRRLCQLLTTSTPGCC
Nature of the test: Inhibition of MKK7 in mouse DRG cells assessed as reduction in JNK phosphorylation at 1 uM after 2 hrs by Western blot analysis. The class given is cell-based. The procedure, abridged:
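Dissociated DRG neurons plated on laminin for 3 h, medium replaced, compound added for a further 2 h. Neurons lysed in RIPA buffer with phosphatase inhibitors. Western blots probed for phospho-cJun, cJun, phospho-JNK and JNK.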

The source made the active and inactive calls. The rule behind the calls is not given here.

`C=CC(=O)N1CCC[C@@H](n2nc(-c3cn(-c4ccc(C(C)=O)cc4)nn3)c3c(N)ncnc32)C1`: the inhibition result is “Active”.
